In ChEMBL document CHEMBL1156077, “Piperazinyl-glutamate-pyrimidines as potent P2Y12 antagonists for inhibition of platelet aggregation” (Bioorg Med Chem Lett, 2009):

How the values were obtained:
[1] = Selectivity for human P2Y12 receptor over P2Y13
[2] = target: T1, P2Y purinoceptor 12 (Homo sapiens, UniProt Q9H244); assay: Ratio of compound IC50 to thienopyrimidine IC50 for P2Y12 receptor in human platelet rich plasma assessed as inhibition of ADP-induced platelet aggregation by light transmission aggregometry
T1 sequence (Q9H244 whole entry): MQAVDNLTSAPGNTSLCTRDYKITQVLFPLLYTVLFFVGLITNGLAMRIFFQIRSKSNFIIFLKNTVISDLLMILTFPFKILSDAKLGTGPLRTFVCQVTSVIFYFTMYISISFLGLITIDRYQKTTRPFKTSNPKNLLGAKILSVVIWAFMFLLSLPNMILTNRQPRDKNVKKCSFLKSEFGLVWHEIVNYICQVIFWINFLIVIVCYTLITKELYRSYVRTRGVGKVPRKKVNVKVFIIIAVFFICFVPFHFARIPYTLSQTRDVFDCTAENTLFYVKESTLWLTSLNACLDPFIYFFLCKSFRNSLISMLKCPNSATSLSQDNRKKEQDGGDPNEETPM
Outline: (§1)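 Human platelet-rich plasma was pre-incubated 5 min at 37 °C with compound across seven concentrations (10 down to 0.156). Aggregation was started with ADP (20, final) and followed by light transmission at 626 nm for 15 min at 37 °C. Duplicate concentration-response data were read at the 15-min end-point. IC50 was divided by the IC50 of the thienopyrimidine reference run on the same plate.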

[3] = test system: Liver microsomes; assay: Metabolic stability in rat liver microsomes assessed as compound remaining; type: ADME, Microsome
Outline: (§2)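 Compounds incubated 30 min with human or rat liver microsomes; percent of parent compound remaining measured.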

[4] = Volume of distribution at steady state in Sprague-Dawley rat at 2 mg/kg, iv and 5 mg/kg, po; type: ADME, organism-based; details: in vivo, read-out: Vdss
[5] = target: T2, CYP1A2 (Homo sapiens, UniProt P05177); assay: Inhibition of CYP1A2 at 3 uM after 30 mins; type: ADME
T2 sequence (P05177 whole entry): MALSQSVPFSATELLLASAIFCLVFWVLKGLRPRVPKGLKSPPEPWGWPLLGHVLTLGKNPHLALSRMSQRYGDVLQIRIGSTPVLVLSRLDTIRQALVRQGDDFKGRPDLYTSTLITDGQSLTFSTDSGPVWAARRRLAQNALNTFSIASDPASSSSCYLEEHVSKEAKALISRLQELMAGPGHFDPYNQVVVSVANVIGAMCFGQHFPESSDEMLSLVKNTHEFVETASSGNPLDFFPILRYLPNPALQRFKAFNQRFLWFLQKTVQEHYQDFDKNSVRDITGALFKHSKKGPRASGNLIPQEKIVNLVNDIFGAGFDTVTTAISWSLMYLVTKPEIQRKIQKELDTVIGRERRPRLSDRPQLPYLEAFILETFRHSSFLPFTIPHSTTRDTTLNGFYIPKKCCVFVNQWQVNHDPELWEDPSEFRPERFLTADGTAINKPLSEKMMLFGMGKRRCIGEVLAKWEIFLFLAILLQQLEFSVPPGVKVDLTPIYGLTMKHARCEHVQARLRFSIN
Outline: (§3)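 Each CYP isoform assayed separately at a single 3 µM compound concentration in duplicate, with at least one isoform-specific positive control inhibitor. Incubation 30 min at 37 °C; end-point measurement gives percent inhibition.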

[6] = target: hERG (KCNH2) (Homo sapiens, UniProt Q12809); assay: Displacement of Cy3B-tagged N-desmethyl dofetilide from human ERG expressed in HEK cells at 10 uM after 120 mins; type: cell-based, HEK293; details: HEK cells that express human ERG, probe Cy3B-tagged N-desmethyl dofetilide
Chain of hERG (KCNH2) (Q12809 whole entry): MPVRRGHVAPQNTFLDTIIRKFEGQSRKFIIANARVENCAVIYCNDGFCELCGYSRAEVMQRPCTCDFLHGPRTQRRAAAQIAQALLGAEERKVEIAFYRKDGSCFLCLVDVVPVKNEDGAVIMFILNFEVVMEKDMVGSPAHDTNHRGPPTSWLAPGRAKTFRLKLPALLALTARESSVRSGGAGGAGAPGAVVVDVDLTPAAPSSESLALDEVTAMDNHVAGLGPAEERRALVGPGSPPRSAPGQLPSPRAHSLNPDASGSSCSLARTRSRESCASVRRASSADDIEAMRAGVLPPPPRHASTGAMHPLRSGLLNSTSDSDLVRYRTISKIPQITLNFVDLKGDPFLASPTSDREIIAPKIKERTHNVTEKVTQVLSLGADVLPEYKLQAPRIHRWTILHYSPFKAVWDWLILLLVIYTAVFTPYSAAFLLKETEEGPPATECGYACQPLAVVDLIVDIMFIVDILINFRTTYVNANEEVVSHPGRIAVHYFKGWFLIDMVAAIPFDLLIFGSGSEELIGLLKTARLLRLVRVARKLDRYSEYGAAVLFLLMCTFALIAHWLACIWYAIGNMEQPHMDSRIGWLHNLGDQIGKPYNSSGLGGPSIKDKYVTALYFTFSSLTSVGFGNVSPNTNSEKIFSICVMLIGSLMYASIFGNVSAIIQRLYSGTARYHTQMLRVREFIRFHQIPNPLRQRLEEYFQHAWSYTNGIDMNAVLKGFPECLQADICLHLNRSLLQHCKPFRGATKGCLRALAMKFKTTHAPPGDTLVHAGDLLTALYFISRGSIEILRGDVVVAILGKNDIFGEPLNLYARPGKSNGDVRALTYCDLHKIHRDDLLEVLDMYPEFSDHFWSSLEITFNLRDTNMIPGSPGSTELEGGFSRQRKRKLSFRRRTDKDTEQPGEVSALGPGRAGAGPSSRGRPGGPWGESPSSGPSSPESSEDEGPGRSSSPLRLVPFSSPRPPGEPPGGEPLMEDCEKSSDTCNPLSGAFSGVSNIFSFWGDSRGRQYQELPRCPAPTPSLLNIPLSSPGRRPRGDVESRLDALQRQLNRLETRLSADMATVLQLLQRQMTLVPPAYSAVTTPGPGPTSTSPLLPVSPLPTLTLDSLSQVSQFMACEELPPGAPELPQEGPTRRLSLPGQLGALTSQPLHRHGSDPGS
Outline: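 Fluorescence polarization competition assay with HEK-hERG membrane homogenates and Cy3B-tagged N-desmethyl dofetilide tracer. Compound tested at a single 10 µM concentration, 120 min incubation, end-point read for percent inhibition.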

[7] = target: CYP3A4 (Homo sapiens, UniProt P08684); assay: Inhibition of CYP3A4 at 3 uM after 30 mins; type: ADME; outline: as §3
Chain of CYP3A4 (P08684 whole entry): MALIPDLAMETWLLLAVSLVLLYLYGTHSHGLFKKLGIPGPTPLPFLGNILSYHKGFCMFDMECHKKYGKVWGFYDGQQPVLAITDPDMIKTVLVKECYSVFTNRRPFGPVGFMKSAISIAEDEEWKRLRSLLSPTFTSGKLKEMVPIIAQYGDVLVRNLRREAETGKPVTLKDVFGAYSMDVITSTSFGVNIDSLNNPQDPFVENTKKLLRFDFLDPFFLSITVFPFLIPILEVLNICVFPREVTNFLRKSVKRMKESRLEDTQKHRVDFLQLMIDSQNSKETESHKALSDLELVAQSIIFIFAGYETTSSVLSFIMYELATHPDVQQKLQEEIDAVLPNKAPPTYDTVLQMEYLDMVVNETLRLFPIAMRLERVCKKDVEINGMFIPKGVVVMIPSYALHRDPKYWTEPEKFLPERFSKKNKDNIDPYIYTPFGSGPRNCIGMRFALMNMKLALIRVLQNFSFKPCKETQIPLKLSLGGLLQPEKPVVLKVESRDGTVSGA

[8] = Oral bioavailability in Sprague-Dawley rat at 5 mg/kg; type: ADME, organism-based; details: in vivo
[9] = target: T1, P2Y purinoceptor 12; assay: Ratio of compound IC50 to AZD-6140 IC50 for P2Y12 receptor in human platelet rich plasma assessed as inhibition of ADP-induced platelet aggregation by light transmission aggregometry
Outline: as §1, with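 “AZD-6140” for “the thienopyrimidine reference”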

[10] = target: CYP2D6 (Homo sapiens, UniProt P10635); assay: Inhibition of CYP2D6 at 3 uM after 30 mins; type: ADME; outline: as §3
Chain of CYP2D6 (P10635 whole entry): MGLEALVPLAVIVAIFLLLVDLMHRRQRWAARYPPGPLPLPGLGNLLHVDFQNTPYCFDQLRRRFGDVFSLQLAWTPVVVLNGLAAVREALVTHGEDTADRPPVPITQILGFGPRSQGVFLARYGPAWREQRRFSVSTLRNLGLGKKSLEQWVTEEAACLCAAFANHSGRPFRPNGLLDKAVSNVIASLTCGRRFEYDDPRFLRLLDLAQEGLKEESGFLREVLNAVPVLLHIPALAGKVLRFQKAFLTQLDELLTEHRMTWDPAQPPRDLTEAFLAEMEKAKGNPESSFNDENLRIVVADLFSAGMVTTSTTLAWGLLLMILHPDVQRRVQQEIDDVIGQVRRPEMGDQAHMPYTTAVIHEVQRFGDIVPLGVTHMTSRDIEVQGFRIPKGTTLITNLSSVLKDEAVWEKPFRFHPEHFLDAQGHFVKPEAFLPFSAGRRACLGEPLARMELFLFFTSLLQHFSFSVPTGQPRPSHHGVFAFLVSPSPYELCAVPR

[11] = test system: Liver microsomes; assay: Metabolic stability in human liver microsomes assessed as compound remaining; type: ADME, Microsome; outline: as §2
[12] = Effective half life in Sprague-Dawley rat at 2 mg/kg, iv and 5 mg/kg, po; type: ADME, organism-based; details: in vivo
[13] = Selectivity for human P2Y12 receptor over P2Y1
[14] = Clearance in Sprague-Dawley rat at 2 mg/kg, iv and 5 mg/kg, po; type: ADME, organism-based; details: in vivo
[15] = target: T1, P2Y purinoceptor 12; assay: Binding affinity at human recombinant P2Y12 receptor expressed in CHO cells by radioligand binding assay; type: cell-based
Outline: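 Washed membranes from CHO cells transfected with synthetic human P2Y12 gene. Compounds as 7-point threefold dilutions, triplicate, 1 h at room temperature. Nonspecific binding defined with 300 nM 2-MeSADP. Filtered, washed with ice-cold Tris pH 7.4. Single-site fit; IC50 converted to Ki by Cheng–Prusoff, geometric mean of n≥2.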

[16] = target: CYP2C9 (Homo sapiens, UniProt P11712); assay: Inhibition of CYP2C9 at 3 uM after 30 mins; type: ADME; outline: as §3
Chain of CYP2C9 (P11712 whole entry): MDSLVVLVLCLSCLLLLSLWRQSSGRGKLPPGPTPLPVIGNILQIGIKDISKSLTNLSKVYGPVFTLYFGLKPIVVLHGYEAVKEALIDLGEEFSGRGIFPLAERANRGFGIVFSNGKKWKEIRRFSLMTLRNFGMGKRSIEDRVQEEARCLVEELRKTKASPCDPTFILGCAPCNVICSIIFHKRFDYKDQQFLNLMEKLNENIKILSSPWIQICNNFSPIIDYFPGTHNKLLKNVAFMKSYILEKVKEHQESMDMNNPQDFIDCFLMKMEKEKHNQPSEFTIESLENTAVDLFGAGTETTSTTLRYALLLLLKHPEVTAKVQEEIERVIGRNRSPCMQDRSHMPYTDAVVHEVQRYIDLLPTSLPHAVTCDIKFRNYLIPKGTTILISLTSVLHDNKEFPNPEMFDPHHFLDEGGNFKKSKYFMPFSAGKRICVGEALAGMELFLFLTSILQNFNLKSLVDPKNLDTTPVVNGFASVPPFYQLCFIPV

Structure (SMILES) | fold change (FC) [1] | Ratio IC50 [2] | Stability [3] | Vd [4] | inhibition at 0.5 h, 3 µM [5] | inhibition at 2 h, 10 µM [6] | inhibition at 0.5 h, 3 µM [7] | bioavailability [8] | Ratio IC50 [9] | inhibition at 0.5 h, 3 µM [10] | Stability [11] | half-life [12] | fold change (FC) [13] | clearance [14] | Ki [15] | inhibition at 0.5 h, 3 µM [16]
CCCCCOC(=O)N1CCN(C(=O)[C@H](CCC(=O)O)NC(=O)c2cc(N3CCC(C(=O)N(CC)CC)CC3)nc(-c3ccccc3)n2)CC1 | > 340 | 0.1 | > 80% | 0.21 L/kg | < 25% | < 25% | < 25% | 38% | 0.6 | < 25% | > 80% | 24 min | > 340 | 6 mL/min/kg | 1.5 nM | < 25%
CCCCCOC(=O)N1CCN(C(=O)[C@H](CCC(=O)O)NC(=O)c2cc(N3CCC(OCCO)CC3)nc(-c3ccccc3)n2)CC1 | > 340 | 0.4 | > 80% | 0.8 L/kg | < 25% | < 25% | < 25% | – | 0.9 | < 25% | > 80% | 30 min | > 340 | 18 mL/min/kg | 0.71 nM | < 25%
CCCCOC(=O)N1CCN(C(=O)[C@H](CCC(=O)O)NC(=O)c2cc(N3CCC(C(=O)NCC)CC3)nc(-c3ccccc3)n2)CC1 | > 340 | 0.1 | > 80% | 0.3 L/kg | < 25% | < 25% | < 25% | 7% | 0.6 | < 25% | > 80% | 6 min | > 340 | 16 mL/min/kg | 0.38 nM | < 25%
CCCCCOC(=O)N1CCN(C(=O)[C@H](CCC(=O)O)NC(=O)c2cc(N3CCC(C(=O)N4CCCC4)CC3)nc(-c3ccccc3)n2)CC1 | > 340 | 0.06 | > 80% | 0.2 L/kg | < 25% | < 25% | < 25% | 13% | 0.4 | < 25% | > 80% | 48 min | > 340 | 2 mL/min/kg | 0.46 nM | < 25%
CCCCOC(=O)N1CCN(C(=O)[C@H](CCC(=O)O)NC(=O)c2cc(N3CCC(N4CCOCC4)CC3)nc(-c3ccccc3)n2)CC1 | > 340 | 0.2 | – | – | – | – | – | – | 1.1 | – | – | – | > 340 | – | 1.3 nM | –
CCCCCOC(=O)N1CCN(C(=O)[C@H](CCC(=O)O)NC(=O)c2nc(-c3ccccc3)cc(N3CCC(CNC)CC3)n2)CC1 | > 340 | 0.4 | – | – | – | – | – | – | 1 | – | – | – | > 340 | – | 11 nM | –
CCCCCOC(=O)N1CCN(C(=O)[C@H](CCC(=O)O)NC(=O)c2cc(OCC3CCNCC3)nc(-c3ccccc3)n2)CC1 | > 340 | 0.3 | – | – | – | – | – | – | 1.7 | – | – | – | > 340 | – | 2.2 nM | –
CCCCCOC(=O)N1CCN(C(=O)[C@H](CCC(=O)O)NC(=O)c2nc(-c3ccccc3)cc(N3CCN(C(C)=O)CC3)n2)CC1 | > 340 | 1.8 | – | – | – | – | – | – | 8.9 | – | – | – | > 340 | – | 29 nM | –
CCCCOC(=O)N1CCN(C(=O)[C@H](CCC(=O)O)NC(=O)c2cc(N3CCC(C(=O)N4CCCC4)CC3)nc(-c3ccccc3)n2)CC1 | > 340 | 0.08 | – | – | – | – | – | – | 0.4 | – | – | – | > 340 | – | 0.7 nM | –
CCCCCOC(=O)N1CCN(C(=O)[C@H](CCC(=O)O)NC(=O)c2cc(N3CCNCC3)nc(-c3ccccc3)n2)CC1 | > 340 | 0.3 | – | – | – | – | – | – | 1.4 | – | – | – | > 340 | – | 2 nM | –
CCCCCOC(=O)N1CCN(C(=O)[C@H](CCC(=O)O)NC(=O)c2cc(N3CCN(C(C)=O)CC3)nc(-c3ccccc3)n2)CC1 | > 340 | 0.3 | – | – | – | – | – | – | 1 | – | – | – | > 340 | – | 3.7 nM | –
CCCCCOC(=O)N1CCN(C(=O)[C@H](CCC(=O)O)NC(=O)c2nc(-c3ccccc3)cc(N3CCN(CCOC)CC3)n2)CC1 | > 340 | 1.6 | – | – | – | – | – | – | 8.3 | – | – | – | > 340 | – | 12 nM | –
CCCCOC(=O)N1CCN(C(=O)[C@H](CCC(=O)O)NC(=O)c2cc(OCCN(CC)CC)nc(-c3ccccc3)n2)CC1 | > 340 | 1.1 | – | – | – | – | – | – | 4.3 | – | – | – | > 340 | – | 72 nM | –
CCCCOC(=O)N1CCN(C(=O)[C@H](CCC(=O)O)NC(=O)c2cc(OC3CCN(C(C)C)CC3)nc(-c3ccccc3)n2)CC1 | > 340 | 0.8 | – | – | – | – | – | – | 2.8 | – | – | – | > 340 | – | 19 nM | –
CCCCCOC(=O)N1CCN(C(=O)[C@H](CCC(=O)O)NC(=O)c2cc(N3CCN(C(N)=O)CC3)nc(-c3ccccc3)n2)CC1 | > 340 | 0.2 | – | – | – | – | – | – | 0.8 | – | – | – | > 340 | – | 1.2 nM | –
CCCCCOC(=O)N1CCN(C(=O)[C@H](CCC(=O)O)NC(=O)c2cc(N3CCC(CCOC)CC3)nc(-c3ccccc3)n2)CC1 | > 340 | 1.3 | – | – | – | – | – | – | 5.4 | – | – | – | > 340 | – | 10.2 nM | –
CCCCCOC(=O)N1CCN(C(=O)[C@H](CCC(=O)O)NC(=O)c2cc(N3CCC(N4CCCC4)CC3)nc(-c3ccccc3)n2)CC1 | > 340 | 0.1 | > 80% | – | < 25% | < 25% | < 25% | – | 0.4 | < 25% | > 80% | – | > 340 | – | 1.5 nM | < 25%
CCCCCOC(=O)N1CCN(C(=O)[C@H](CCC(=O)O)NC(=O)c2nc(-c3ccccc3)cc(N3CCC(C(=O)N4CCCC4)CC3)n2)CC1 | > 340 | 0.5 | – | – | – | – | – | – | 1.8 | – | – | – | > 340 | – | 3.6 nM | –
CCCCCOC(=O)N1CCN(C(=O)[C@H](CCC(=O)O)NC(=O)c2cc(N3CCC(C(N)=O)CC3)nc(-c3ccccc3)n2)CC1 | > 340 | 0.1 | > 80% | 2.4 L/kg | < 25% | < 25% | < 25% | – | 0.7 | < 25% | > 80% | 24 min | > 340 | 68 mL/min/kg | 2 nM | < 25%
CCCCCOC(=O)N1CCN(C(=O)[C@H](CCC(=O)O)NC(=O)c2nc(-c3ccccc3)cc(N3CCC(N)CC3)n2)CC1 | > 340 | 0.6 | – | – | – | – | – | – | 3.1 | – | – | – | > 340 | – | 8.4 nM | –
